In brackets after ≈: the same amount, converted by molar mass.
Key:
Leishmania donovani [1] = experiment: Antileishmanial activity against Leishmania donovani MHOM/IN/1983/AG83 promastigotes after 4 hrs by MTT assay; format: functional, organism-based; conditions: MHOM/IN/1983/AG83, 4 h
Method in brief: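 AG83 promastigotes kept at 22 °C in M199 + 10% FBS. Log-phase cells (2×10^6/ml) exposed 2 h at 22 °C to 1, 3, 5, 7, 10, 15 compound; DMSO at 0.1% final. Cells washed with PBS, incubated 4 h at 22 °C with MTT (2 mg/ml). Formazan dissolved in DMSO and read at 570 nm; % lysis computed, IC50 by linear regression.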

Leishmania donovani [2] = experiment: Antileishmanial activity against Leishmania donovani MHOM/IN/1983/AG83 amastigotes by Giemsa staining; format: functional, organism-based
Method in brief: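 Peritoneal macrophages from thioglycolate-elicited exudate (~2×10^6/ml), adhered overnight on coverslips in RPMI-1640 + 10% FBS at 37 °C, 5% CO2. Infected 6 h with stationary-phase AG83 promastigotes (2×10^7/ml), washed, then exposed 24 h to 0.5, 1, 3, 5, 10 compound. Methanol-fixed, Giemsa-stained; amastigotes per 200 macrophages counted against untreated controls.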

[3] = Toxicity against golden Syrian hamster peritoneal macrophages; format: cell-based, Mesocricetus auratus; conditions: macrophage
Leishmania donovani [4] = experiment: Antileishmanial activity against Leishmania donovani MHOM/IN/1983/AG83 promastigotes infected ip dosed BALB/c mouse assessed as reduction in spleen parasite burden administered two times per week for 4 weeks relative to control; format: functional; design: scale not given: the % may be the effect or the level left
Method in brief: (§1)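 BALB/c mice (4-6 weeks) were infected iv with 2 × 10^7 freshly transformed promastigotes. One month later, groups were dosed ip in 0.2% Tween 80 in PBS (0.02 M), twice weekly for one month (8 doses); controls got vehicle only. Mice were killed one month post-treatment and spleen and liver were weighed. Parasite load came from Giemsa impression smears as organ weight (mg) × amastigotes per cell nucleus × 2 × 10^5. Values are mean ± S.E. of 5 mice; unpaired t-test.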

Leishmania donovani [5] = experiment: Antileishmanial activity against Leishmania donovani MHOM/IN/1983/AG83 promastigotes infected ip dosed BALB/c mouse assessed as reduction in liver parasite burden administered two times per week for 4 weeks relative to control; format: functional; design: scale not given: the % may be the effect or the level left; method in brief: as §1
Leishmania donovani [6] = experiment: Antileishmanial activity against Leishmania donovani MHOM/IN/1983/AG83 promastigotes infected BALB/c mouse assessed as liver weight at 12.5 mg/kg, ip administered two times per week for 4 weeks; format: functional; conditions: route intraperitoneal; method in brief: as §1
Leishmania donovani [7] = experiment: Antileishmanial activity against Leishmania donovani MHOM/IN/1983/AG83 promastigotes infected BALB/c mouse assessed as spleen weight at 12.5 mg/kg, ip administered two times per week for 4 weeks; format: functional; conditions: route intraperitoneal; method in brief: as §1

| Compound | IC50 (Leishmania donovani [1]) | IC50 (Leishmania donovani [2]) | Activity [3] | Activity (Leishmania donovani [4]) | Activity (Leishmania donovani [5]) | Activity (Leishmania donovani [6]) | Activity (Leishmania donovani [7]) |
| --- | --- | --- | --- | --- | --- | --- | --- |
| Cc1ccc2cccc(OCCCOc3cccc4ccc(C)nc34)c2n1 | 13.5 µg/mL (≈ 37.7 µM) | 10 µg/mL (≈ 27.9 µM) | > 200 µg/mL | – | – | – | – |
| O=c1ccc2cccc3c2n1CCO3 [OXAZINOQUINOLONE] | 16.5 µg/mL (≈ 88.1 µM) | 14 µg/mL (≈ 74.8 µM) | > 220 µg/mL | – | – | – | – |
| Cc1ccc2cccc(OCCCCCOc3cccc4ccc(C)nc34)c2n1 | 2.8 µg/mL (≈ 7.24 µM) | 2.4 µg/mL (≈ 6.21 µM) | > 85 µg/mL | 82% | 88.5% | 1020 mg | 135 mg |
| N=C(N)c1ccc(OCCCCCOc2ccc(C(=N)N)cc2)cc1 [PENTAMIDINE] | 2.1 µg/mL (≈ 6.17 µM) | 2.8 µg/mL (≈ 8.22 µM) | > 90 µg/mL | – | – | – | – |
| c1cnc2c(OCOc3cccc4cccnc34)cccc2c1 | 2.4 µg/mL (≈ 7.94 µM) | 2.3 µg/mL (≈ 7.61 µM) | > 85 µg/mL | 89% | 92% | 980 mg | 110 mg |
| C[C@@H]1[C@H](O)[C@@H](C)/C=C/C=C/C=C/C=C/C=C/C=C/C=C/[C@H](O[C@@H]2O[C@H](C)[C@@H](O)[C@H](N)[C@@H]2O)C[C@@H]2O[C@](O)(C[C@@H](O)C[C@@H](O)[C@H](O)CC[C@@H](O)C[C@@H](O)CC(=O)O[C@H]1C)C[C@H](O)[C@H]2C(=O)O [AMPHOTERICIN B] | 0.16 µg/mL (≈ 0.173 µM) | 0.1 µg/mL (≈ 0.108 µM) | > 4 µg/mL | – | – | – | – |
| Cc1ccc2cccc(OCCCCOc3cccc4ccc(C)nc34)c2n1 | 3.2 µg/mL (≈ 8.59 µM) | 2.7 µg/mL (≈ 7.25 µM) | > 90 µg/mL | 73.5% | 78% | 1125 mg | 190 mg |
| Cc1ccc2cccc(OCOc3cccc4ccc(C)nc34)c2n1 | 3.4 µg/mL (≈ 10.3 µM) | 2.9 µg/mL (≈ 8.78 µM) | > 100 µg/mL | – | – | 1205 mg | 232 mg |

From ChEMBL document CHEMBL1153864, “Phase transfer catalyzed synthesis of bis-quinolines: antileishmanial activity in experimental visceral leishmaniasis and in vitro antibacterial evaluation” (Eur J Med Chem, 2009)
